Data published in PMC4832308 (Cancer, 2015).

System: patients with advanced solid tumors or multiple myeloma
Assay: phase 1 dose escalation: safety, tolerability, DLT, MTD
Format: in vivo, human
Outline: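 Modified accelerated titration from 7.5 mg, oral daily in 28-day cycles. Single-patient cohorts used 100% increments until the first drug-related grade ≥2 toxicity, then 6-patient cohorts used ~50% steps. A dose with ≥2 DLTs was nontolerated. MTD was the last lower dose with 0–1 of 6 DLTs in cycle 1. Adverse events were graded by NCI CTCAE version 4.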

SMILES: CO[C@H]1CC[C@H](N2C(=O)CNc3ncc(-c4ccc(C(C)(C)O)nc4)nc32)CC1 [CC‐223]
- Arthralgia (treatment‐related AE) (7.5 mg, Any Grade): 0 n (%)
- Asthenia (treatment‐related AE) (7.5 mg, Any Grade): 0 n (%)
- Decreased appetite (treatment‐related AE) (7.5 mg, Any Grade): 0 n (%)
- Diarrhea (treatment‐related AE) (7.5 mg, Any Grade): 0 n (%)
- Dry mouth (treatment‐related AE) (7.5 mg, Any Grade): 0 n (%)
- Dysgeusia (treatment‐related AE) (7.5 mg, Any Grade): 1 (100) n (%)
- Dyspnea (treatment‐related AE) (7.5 mg, Any Grade): 0 n (%)
- Fatigue (treatment‐related AE) (7.5 mg, Any Grade): 1 (100) n (%)
- Hyperglycemia (treatment‐related AE) (7.5 mg, Any Grade): 0 n (%)
- Increased glycosylated hemoglobin (treatment‐related AE) (7.5 mg, Any Grade): 0 n (%)
- Mucositis (treatment‐related AE) (7.5 mg, Any Grade): 0 n (%)
- Nausea (treatment‐related AE) (7.5 mg, Any Grade): 1 (100) n (%)
- Pruritus (treatment‐related AE) (7.5 mg, Any Grade): 0 n (%)
- Rash (treatment‐related AE) (7.5 mg, Any Grade): 0 n (%)
- Rash pruritic (treatment‐related AE) (7.5 mg, Any Grade): 0 n (%)
- Thrombocytopenia (treatment‐related AE) (7.5 mg, Any Grade): 0 n (%)
- Vomiting (treatment‐related AE) (7.5 mg, Any Grade): 0 n (%)
- Arthralgia (treatment‐related AE) (7.5 mg, Grade ≥3): 0 n (%)
- Asthenia (treatment‐related AE) (7.5 mg, Grade ≥3): 0 n (%)
- Decreased appetite (treatment‐related AE) (7.5 mg, Grade ≥3): 0 n (%)
- Diarrhea (treatment‐related AE) (7.5 mg, Grade ≥3): 0 n (%)
- Dry mouth (treatment‐related AE) (7.5 mg, Grade ≥3): 0 n (%)
- Dysgeusia (treatment‐related AE) (7.5 mg, Grade ≥3): 0 n (%)
- Dyspnea (treatment‐related AE) (7.5 mg, Grade ≥3): 0 n (%)
- Fatigue (treatment‐related AE) (7.5 mg, Grade ≥3): 0 n (%)
- Hyperglycemia (treatment‐related AE) (7.5 mg, Grade ≥3): 0 n (%)
- Increased glycosylated hemoglobin (treatment‐related AE) (7.5 mg, Grade ≥3): 0 n (%)
- Mucositis (treatment‐related AE) (7.5 mg, Grade ≥3): 0 n (%)
- Nausea (treatment‐related AE) (7.5 mg, Grade ≥3): 0 n (%)
- Pruritus (treatment‐related AE) (7.5 mg, Grade ≥3): 0 n (%)
- Rash (treatment‐related AE) (7.5 mg, Grade ≥3): 0 n (%)
- Rash pruritic (treatment‐related AE) (7.5 mg, Grade ≥3): 0 n (%)
- Thrombocytopenia (treatment‐related AE) (7.5 mg, Grade ≥3): 0 n (%)
- Vomiting (treatment‐related AE) (7.5 mg, Grade ≥3): 0 n (%)
- Dose interruptions (15 mg): 2
- Dose reductions (15 mg): 0
- Arthralgia (treatment‐related AE) (15 mg, Any Grade): 0 n (%)
- Asthenia (treatment‐related AE) (15 mg, Any Grade): 1 (50) n (%)
- Decreased appetite (treatment‐related AE) (15 mg, Any Grade): 0 n (%)
- Diarrhea (treatment‐related AE) (15 mg, Any Grade): 1 (50) n (%)
- Dry mouth (treatment‐related AE) (15 mg, Any Grade): 0 n (%)
- Dysgeusia (treatment‐related AE) (15 mg, Any Grade): 1 (50) n (%)
- Dyspnea (treatment‐related AE) (15 mg, Any Grade): 0 n (%)
- Fatigue (treatment‐related AE) (15 mg, Any Grade): 1 (50) n (%)
- Hyperglycemia (treatment‐related AE) (15 mg, Any Grade): 0 n (%)
- Increased glycosylated hemoglobin (treatment‐related AE) (15 mg, Any Grade): 0 n (%)
- Mucositis (treatment‐related AE) (15 mg, Any Grade): 1 (50) n (%)
- Nausea (treatment‐related AE) (15 mg, Any Grade): 0 n (%)
- Pruritus (treatment‐related AE) (15 mg, Any Grade): 1 (50) n (%)
- Rash (treatment‐related AE) (15 mg, Any Grade): 1 (50) n (%)
- Rash pruritic (treatment‐related AE) (15 mg, Any Grade): 0 n (%)
- Thrombocytopenia (treatment‐related AE) (15 mg, Any Grade): 0 n (%)
- Vomiting (treatment‐related AE) (15 mg, Any Grade): 0 n (%)
- Arthralgia (treatment‐related AE) (15 mg, Grade ≥3): 0 n (%)
- Asthenia (treatment‐related AE) (15 mg, Grade ≥3): 0 n (%)
- Decreased appetite (treatment‐related AE) (15 mg, Grade ≥3): 0 n (%)
- Diarrhea (treatment‐related AE) (15 mg, Grade ≥3): 0 n (%)
- Dry mouth (treatment‐related AE) (15 mg, Grade ≥3): 0 n (%)
- Dysgeusia (treatment‐related AE) (15 mg, Grade ≥3): 0 n (%)
- Dyspnea (treatment‐related AE) (15 mg, Grade ≥3): 0 n (%)
- Fatigue (treatment‐related AE) (15 mg, Grade ≥3): 0 n (%)
- Hyperglycemia (treatment‐related AE) (15 mg, Grade ≥3): 0 n (%)
- Increased glycosylated hemoglobin (treatment‐related AE) (15 mg, Grade ≥3): 0 n (%)
- Mucositis (treatment‐related AE) (15 mg, Grade ≥3): 0 n (%)
- Nausea (treatment‐related AE) (15 mg, Grade ≥3): 0 n (%)
- Pruritus (treatment‐related AE) (15 mg, Grade ≥3): 0 n (%)
- Rash (treatment‐related AE) (15 mg, Grade ≥3): 0 n (%)
- Rash pruritic (treatment‐related AE) (15 mg, Grade ≥3): 0 n (%)
- Thrombocytopenia (treatment‐related AE) (15 mg, Grade ≥3): 0 n (%)
- Vomiting (treatment‐related AE) (15 mg, Grade ≥3): 0 n (%)
- Dose interruptions (30 mg): 8
- Dose reductions (30 mg): 0
- Arthralgia (treatment‐related AE) (30 mg, Any Grade): 0 n (%)
- Asthenia (treatment‐related AE) (30 mg, Any Grade): 2 (22) n (%)
- Decreased appetite (treatment‐related AE) (30 mg, Any Grade): 4 (44) n (%)
- Diarrhea (treatment‐related AE) (30 mg, Any Grade): 3 (33) n (%)
- Dry mouth (treatment‐related AE) (30 mg, Any Grade): 1 (11) n (%)
- Dysgeusia (treatment‐related AE) (30 mg, Any Grade): 0 n (%)
- Dyspnea (treatment‐related AE) (30 mg, Any Grade): 1 (11) n (%)
- Fatigue (treatment‐related AE) (30 mg, Any Grade): 4 (44) n (%)
- Hyperglycemia (treatment‐related AE) (30 mg, Any Grade): 4 (44) n (%)
- Increased glycosylated hemoglobin (treatment‐related AE) (30 mg, Any Grade): 0 n (%)
- Mucositis (treatment‐related AE) (30 mg, Any Grade): 2 (22) n (%)
- Nausea (treatment‐related AE) (30 mg, Any Grade): 4 (44) n (%)
- Pruritus (treatment‐related AE) (30 mg, Any Grade): 1 (11) n (%)
- Rash (treatment‐related AE) (30 mg, Any Grade): 1 (11) n (%)
- Rash pruritic (treatment‐related AE) (30 mg, Any Grade): 1 (11) n (%)
- Thrombocytopenia (treatment‐related AE) (30 mg, Any Grade): 1 (11) n (%)
- Vomiting (treatment‐related AE) (30 mg, Any Grade): 2 (22) n (%)
- Arthralgia (treatment‐related AE) (30 mg, Grade ≥3): 0 n (%)
- Asthenia (treatment‐related AE) (30 mg, Grade ≥3): 0 n (%)
- Decreased appetite (treatment‐related AE) (30 mg, Grade ≥3): 0 n (%)
- Diarrhea (treatment‐related AE) (30 mg, Grade ≥3): 0 n (%)
- Dry mouth (treatment‐related AE) (30 mg, Grade ≥3): 0 n (%)
- Dysgeusia (treatment‐related AE) (30 mg, Grade ≥3): 0 n (%)
- Dyspnea (treatment‐related AE) (30 mg, Grade ≥3): 0 n (%)
- Fatigue (treatment‐related AE) (30 mg, Grade ≥3): 0 n (%)
- Hyperglycemia (treatment‐related AE) (30 mg, Grade ≥3): 2 (22) n (%)
- Increased glycosylated hemoglobin (treatment‐related AE) (30 mg, Grade ≥3): 0 n (%)
- Mucositis (treatment‐related AE) (30 mg, Grade ≥3): 0 n (%)
- Nausea (treatment‐related AE) (30 mg, Grade ≥3): 0 n (%)
- Pruritus (treatment‐related AE) (30 mg, Grade ≥3): 0 n (%)
- Rash (treatment‐related AE) (30 mg, Grade ≥3): 0 n (%)
- Rash pruritic (treatment‐related AE) (30 mg, Grade ≥3): 0 n (%)
- Thrombocytopenia (treatment‐related AE) (30 mg, Grade ≥3): 0 n (%)
- Vomiting (treatment‐related AE) (30 mg, Grade ≥3): 0 n (%)
- Dose interruptions (45 mg): 5
- Dose reductions (45 mg): 1
- Arthralgia (treatment‐related AE) (45 mg, Any Grade): 2 (22) n (%)
- Asthenia (treatment‐related AE) (45 mg, Any Grade): 1 (11) n (%)
- Decreased appetite (treatment‐related AE) (45 mg, Any Grade): 3 (33) n (%)
- Diarrhea (treatment‐related AE) (45 mg, Any Grade): 4 (44) n (%)
- Dry mouth (treatment‐related AE) (45 mg, Any Grade): 2 (22) n (%)
- Dysgeusia (treatment‐related AE) (45 mg, Any Grade): 2 (22) n (%)
